Columns and labels:
Lung [1] = assay: Antiallergic activity in passively sensitized albino rat lungs assessed as inhibition of antigen-induced histamine release at 1 x 10^-7 M by fluorometric analysis relative to control; assay type: functional
Summary of the method: (§1)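 Fragmented lung from adult male Charles River albino rats, passively sensitized, then antigen-challenged with compound present; released histamine measured fluorometrically; inhibition reported relative to control, with replicate count given as number of separate lung preparations.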

Lung [2] = assay: Antiallergic activity in passively sensitized albino rat lungs assessed as inhibition of antigen-induced histamine release at 1 x 10^-5 M by fluorometric analysis relative to control; assay type: functional; summary of the method: as §1
Lung [3] = assay: Antiallergic activity in passively sensitized albino rat lungs assessed as inhibition of antigen-induced histamine release at 1 x 10^-6 M by fluorometric analysis relative to control; assay type: functional; summary of the method: as §1
Rattus norvegicus [4] = assay: Antiallergic activity in po dosed rat assessed as inhibition of egg albumin-induced passive cutaneous anaphylaxis treated for 15 mins followed by egg albumin-challenge measured after 30 mins; assay type: functional; details: read-out: ID50 (the source's name)
Summary of the method: (§2)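 Oral PCA in rats: intradermal antiserum at four back sites (dose giving ~12×12 mm wheal), compound po 48 h later, 15 min before iv challenge with 0.5 mL saline containing 5 mg Evans blue plus 5 mg egg albumin; skin bluing read 30 min after challenge on two axes per wheal; six rats per dose versus ≥6 vehicle controls; percent inhibition from mean wheal size, one-sided t test.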

Rattus norvegicus [5] = assay: Antiallergic activity in iv dosed rat assessed as inhibition of egg albumin-induced passive cutaneous anaphylaxis treated for 30 secs followed by egg albumin-challenge measured after 30 mins; assay type: functional; details: 0.5 h, read-out: ID50 (the source's name)
Lung [6] = assay: Antiallergic activity in passively sensitized albino rat lungs assessed as inhibition of antigen-induced histamine release at 1 x 10^-8 M by fluorometric analysis relative to control; assay type: functional; summary of the method: as §1
Lung [7] = assay: Antiallergic activity in passively sensitized albino rat lungs assessed as inhibition of antigen-induced histamine release at 1.6 x 10^-4 M by fluorometric analysis relative to control; assay type: functional; summary of the method: as §1
[8] = Antiallergic activity in passively sensitized rhesus monkey lungs assessed as inhibition of antigen-induced slow reacting substance of anaphylaxis release at 3.3 x 10^-5 M relative to control; assay type: functional, Macaca mulatta, Lung
Summary of the method: (§3)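 Passively sensitized fragmented lung from a young adult male rhesus monkey, challenged with IgE-antihuman IgE; histamine release measured fluorometrically and SRS-A estimated by guinea pig ileum bioassay; inhibition relative to control; replicates given as number of separate lung preparations.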

[9] = Antiallergic activity in passively sensitized rhesus monkey lungs assessed as inhibition of antigen-induced histamine release at 1.6 x 10^-4 M by fluorometric analysis relative to control; assay type: functional, Macaca mulatta, Lung; summary of the method: as §3
Lung [10] = assay: Antiallergic activity in passively sensitized albino rat lungs assessed as inhibition of antigen-induced histamine release at 6.6 x 10^-7 M by fluorometric analysis relative to control; assay type: functional; summary of the method: as §1
Lung [11] = assay: Antiallergic activity in passively sensitized albino rat lungs assessed as inhibition of antigen-induced histamine release at 6.6 x 10^-6 M by fluorometric analysis relative to control; assay type: functional; summary of the method: as §1
[12] = Antiallergic activity in passively sensitized rhesus monkey lungs assessed as inhibition of antigen-induced slow reacting substance of anaphylaxis release at 6.6 x 10^-6 M relative to control; assay type: functional, Macaca mulatta, Lung; summary of the method: as §3
[13] = Antiallergic activity in passively sensitized rhesus monkey lungs assessed as inhibition of antigen-induced histamine release at 3.3 x 10^-5 M by fluorometric analysis relative to control; assay type: functional, Macaca mulatta, Lung; summary of the method: as §3
[14] = Antiallergic activity in passively sensitized rhesus monkey lungs assessed as inhibition of antigen-induced slow reacting substance of anaphylaxis release at 1.6 x 10^-4 M relative to control; assay type: functional, Macaca mulatta, Lung; summary of the method: as §3
[15] = Antiallergic activity in passively sensitized rhesus monkey lungs assessed as inhibition of antigen-induced histamine release at 6.6 x 10^-6 M by fluorometric analysis relative to control; assay type: functional, Macaca mulatta, Lung; summary of the method: as §3
Rattus norvegicus [16] = assay: Antiallergic activity in rat assessed as inhibition of egg albumin-induced passive cutaneous anaphylaxis at 100 mg/kg, iv treated for 30 secs followed by egg albumin-challenge measured after 30 mins relative to control; assay type: functional; details: 0.5 h
Rattus norvegicus [17] = assay: Antiallergic activity in rat assessed as inhibition of egg albumin-induced passive cutaneous anaphylaxis at 25 mg/kg, po treated for 15 mins followed by egg albumin-challenge measured after 30 mins relative to control; assay type: functional; summary of the method: as §2
Rattus norvegicus [18] = assay: Antiallergic activity in rat assessed as inhibition of egg albumin-induced passive cutaneous anaphylaxis at 0.25 mg/kg, iv treated for 30 secs followed by egg albumin-challenge measured after 30 mins relative to control; assay type: functional; details: 0.5 h
Rattus norvegicus [19] = assay: Antiallergic activity in rat assessed as inhibition of egg albumin-induced passive cutaneous anaphylaxis at 0.5 mg/kg, iv treated for 30 secs followed by egg albumin-challenge measured after 30 mins relative to control; assay type: functional; details: 0.5 h
Rattus norvegicus [20] = assay: Antiallergic activity in rat assessed as inhibition of egg albumin-induced passive cutaneous anaphylaxis at 50 mg/kg, po treated for 15 mins followed by egg albumin-challenge measured after 30 mins relative to control; assay type: functional; summary of the method: as §2
[21] = Antiallergic activity in passively sensitized rhesus monkey lungs assessed as inhibition of antigen-induced histamine release at 1 x 10^-5 M by fluorometric analysis relative to control; assay type: functional, Macaca mulatta, Lung; summary of the method: as §3
[22] = Antiallergic activity in passively sensitized rhesus monkey lungs assessed as inhibition of antigen-induced histamine release at 5 x 10^-5 M by fluorometric analysis relative to control; assay type: functional, Macaca mulatta, Lung; summary of the method: as §3
[23] = Antiallergic activity in passively sensitized rhesus monkey lungs assessed as inhibition of antigen-induced slow reacting substance of anaphylaxis release at 1 x 10^-5 M relative to control; assay type: functional, Macaca mulatta, Lung; summary of the method: as §3
[24] = Antiallergic activity in passively sensitized rhesus monkey lungs assessed as inhibition of antigen-induced histamine release at 1 x 10^-6 M by fluorometric analysis relative to control; assay type: functional, Macaca mulatta, Lung; summary of the method: as §3
[25] = Antiallergic activity in passively sensitized rhesus monkey lungs assessed as inhibition of antigen-induced slow reacting substance of anaphylaxis release at 1 x 10^-4 M relative to control; assay type: functional, Macaca mulatta, Lung; summary of the method: as §3
[26] = Antiallergic activity in passively sensitized rhesus monkey lungs assessed as inhibition of antigen-induced slow reacting substance of anaphylaxis release at 5 x 10^-5 M relative to control; assay type: functional, Macaca mulatta, Lung; summary of the method: as §3
[27] = Antiallergic activity in passively sensitized rhesus monkey lungs assessed as inhibition of antigen-induced histamine release by fluorometric analysis; assay type: functional, Macaca mulatta, Lung; summary of the method: as §3
[28] = Antiallergic activity in passively sensitized rhesus monkey lungs assessed as inhibition of antigen-induced slow reacting substance of anaphylaxis release; assay type: functional, Macaca mulatta, Lung; summary of the method: as §3
[29] = Antiallergic activity in passively sensitized rhesus monkey lungs assessed as inhibition of antigen-induced slow reacting substance of anaphylaxis release at 1 x 10^-6 M relative to control; assay type: functional, Macaca mulatta, Lung; summary of the method: as §3
Rattus norvegicus [30] = assay: Ratio of antiallergic activity in iv dosed rat to antiallergic activity in po dosed rat; assay type: functional
Rattus norvegicus [31] = assay: Antiallergic activity in rat assessed as inhibition of egg albumin-induced passive cutaneous anaphylaxis at 0.7 mg/kg, iv treated for 30 secs followed by egg albumin-challenge measured after 30 mins relative to control; assay type: functional; details: 0.5 h
[32] = Antiallergic activity in passively sensitized rhesus monkey lungs assessed as inhibition of antigen-induced histamine release at 1 x 10^-4 M by fluorometric analysis relative to control; assay type: functional, Macaca mulatta, Lung; summary of the method: as §3

CCC(=O)Nc1cc(N/C(C)=C2\C(=O)OC(=O)C(C(C)=O)=C2O)ccc1O
inhibition (INH) (Lung [1]): 70% | inhibition (INH) (Lung [2]): 65% | inhibition (INH) (Lung [3]): 66% | ED50 (Rattus norvegicus [4]): 0.6 mg/kg | ED50 (Rattus norvegicus [5]): 0.4 mg/kg | inhibition (INH) (Lung [6]): 41%

CC(=O)C1=C(O)/C(=C(\C)Nc2ccc(O)cc2)C(=O)OC1=O
inhibition (INH) (Lung [7]): 45% | inhibition (INH) [8]: 33% | inhibition (INH) [9]: 59% | inhibition (INH) (Lung [10]): 34% | ED50 (Rattus norvegicus [4]): 29 mg/kg | ED50 (Rattus norvegicus [5]): 1.3 mg/kg | inhibition (INH) (Lung [11]): 44% | inhibition (INH) [12]: 8.6% | inhibition (INH) [13]: 50% | inhibition (INH) [14]: 51% | inhibition (INH) [15]: 18%

CC(=O)C1=C(O)/C(=C(\C)Nc2ccc(N(C)C)cc2)C(=O)OC1=O
inhibition in vivo at 100 mg/kg (Rattus norvegicus [16]): 11%

CC(=O)Nc1cccc(N/C(C)=C2\C(=O)OC(=O)C(C(C)=O)=C2O)c1
inhibition in vivo at 25 mg/kg (Rattus norvegicus [17]): 53% | inhibition in vivo at 0.25 mg/kg (Rattus norvegicus [18]): 65%

CC(=O)C1=C(O)/C(=C(\C)Nc2ccc(NC(=O)C(C)C)cc2)C(=O)OC1=O
inhibition (INH) (Lung [2]): 92% | inhibition (INH) (Lung [3]): 60% | inhibition in vivo at 25 mg/kg (Rattus norvegicus [17]): 4% | inhibition in vivo at 0.5 mg/kg (Rattus norvegicus [19]): 64%

CC(=O)Nc1cc(NC(C)=O)cc(N/C(C)=C2\C(=O)OC(=O)C(C(C)=O)=C2O)c1
inhibition in vivo at 50 mg/kg (Rattus norvegicus [20]): -1% | ED50 (Rattus norvegicus [5]): 0.01 mg/kg

CC(=O)C1=C(O)/C(=C(\C)Nc2ccc(O)c(N)c2)C(=O)OC1=O.Cl
inhibition (INH) [21]: 22% | inhibition (INH) [22]: 49% | inhibition (INH) (Lung [1]): 42% | inhibition (INH) [23]: 1% | inhibition (INH) [24]: 4% | inhibition (INH) [25]: 56% | inhibition (INH) [26]: 40% | ID30 [27]: 1.3 ×10⁻⁵ M | inhibition (INH) (Lung [2]): 47% | inhibition (INH) (Lung [3]): 61% | ID30 [28]: 3.3 ×10⁻⁵ M | ED50 (Rattus norvegicus [4]): 0.8 mg/kg | inhibition (INH) [29]: -24% | Ratio (Rattus norvegicus [30]): 1 | inhibition in vivo at 0.7 mg/kg (Rattus norvegicus [31]): 50% | inhibition (INH) (Lung [6]): 26% | inhibition (INH) [32]: 66%
